Reference: ChEMBL document CHEMBL1817547, “Design, synthesis, and biological evaluation of curcumin analogues as multifunctional agents for the treatment of Alzheimer's disease” (Bioorg Med Chem, 2011)
Activity calls are given as the source filed them. The calls are words filed in the database; no cut-off is given here.

Legend:
[1] = Inhibition of self-mediated amyloid beta (1 to 42) aggregation after 48 hrs by thioflavin T fluorescence assay
Procedure, shortened: (§1)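 Aβ1–42 (final 20 µM) incubated in 10 mM phosphate pH 7.4 at 37 °C for 48 h with or without compound (2, 5, 10, 20, 50 µM). Samples diluted into 50 mM glycine–NaOH pH 8.5 with 5 µM ThT, read at ex 450/em 485 nm. Inhibition % = (1 − IFi/IFc) × 100; mean ± SD from at least two independent measurements.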

[2] = test system: SH-SY5Y; assay: Cytotoxicity against human SH-SY5Y cells assessed as cell viability at 2.5 uM; assay type: cell-based
Procedure, shortened: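 SH-SY5Y cells seeded at 3 × 10^4 per well, 24 h later exposed to 2.5 µM compound (final 0.05% DMSO) or vehicle for 24 h, then assessed for markers of cell death.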

[3] = Inhibition of self-mediated amyloid beta (1 to 42) aggregation at 50 uM after 48 hrs by thioflavin T fluorescence assay relative to control; procedure, shortened: as §1
[4] = Antioxidant activity assessed as trolox equivalent of APPH-induced radical scavenging activity at 0.625 to 2.5 uM by ORAC fluorescence assay; assay type: functional
Procedure, shortened: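 AAPH (40 mM) peroxyl-radical decay of fluorescein (140 nM working solution) in 75 mM potassium phosphate pH 7.4; compounds from DMSO stocks tested at final 2.5, 1.25 and 0.625 µM. Each mixture in four replicates, at least four independent runs. Curves normalized to blank, net AUC computed, values expressed as Trolox equivalents from a Trolox standard curve.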

[5] = test system: SH-SY5Y; assay: Antioxidant activity in human SH-SY5Y cells assessed as decrease of tert-butyl hydroperoxide-induced ROS production at 2.5 uM after 24 hrs using DCFH-DA by fluorescence assay; assay type: functional, cell-based
Procedure, shortened: (§2)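 SH-SY5Y grown in DMEM with 10% supplement at 37 °C, 5% CO2, seeded 3 × 10^4 cells/well. After 24 h, compounds were added (2.5 µM; reference antioxidants at 20 µM). Cells were loaded with 5 µM DCFH-DA in PBS for 30 min at 37 °C, washed, then exposed to 0.1 mM t-BuOOH for 30 min. Fluorescence read at ex 485/em 535 nm, expressed as % of untreated control.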

[6] = test system: SH-SY5Y; assay: Antioxidant activity in human SH-SY5Y cells assessed as decrease of tert-butyl hydroperoxide-induced ROS production at 20 uM after 24 hrs using DCFH-DA by fluorescence assay; assay type: functional, cell-based; procedure, shortened: as §2
[7] = Inhibition of copper-induced amyloid beta (1 to 42) aggregation in HEPES buffer at pH 6.6 after 45 mins by thioflavin T fluorescence assay
Procedure, shortened: (§3)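 Aβ1–42 (20 µM) co-incubated with 40 µM Cu2+ or Fe2+ (HEPES pH 6.6) or Zn2+ (HEPES pH 7.4), with 150 µM NaCl, with or without 40 µM compound or clioquinol, at 37 °C for 45 min. Samples diluted into 50 mM glycine–NaOH pH 8.5 with 5 µM ThT; fluorescence read at ex 450/em 485 nm.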

[8] = Inhibition of iron-induced amyloid beta (1 to 42) aggregation in HEPES buffer at pH 6.6 after 45 mins by thioflavin T fluorescence assay; procedure, shortened: as §3
[9] = Metal chelating activity of the compound assessed as formation of zinc complex at 20 uM by UV-vis spectrometry; assay type: functional
Procedure, shortened: (§4)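 UV spectra recorded for 20 µM compound alone or with 20 µM ZnSO4, CuSO4 or FeSO4.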

[10] = Metal chelating activity of the compound assessed as formation of copper complex at 20 uM by UV-vis spectrometry; assay type: functional; procedure, shortened: as §4
[11] = Inhibition of amyloid beta (1 to 42) fibril formation assessed as few short fibrils and many breakage points in fibrils at 20 to 40 uM after 32 hrs by transmission electron microscopic analysis
Procedure, shortened: (§5)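 Aβ1–42 (40 µM) aggregated with or without 20 µM compound and sampled at 0, 12 and 32 h. Samples applied to grids, washed with water, negatively stained for 1 min with 2% uranyl acetate, blotted and examined by transmission EM.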

[12] = Inhibition of amyloid beta (1 to 42) fibril formation assessed as less thin and short fibrils at 20 to 40 uM after 12 hrs by transmission electron microscopic analysis; procedure, shortened: as §5
[13] = Metal chelating activity of the compound assessed as formation of iron complex at 20 uM by UV-vis spectrometry; assay type: functional; procedure, shortened: as §4
[14] = Inhibition of amyloid beta (1 to 42) aggregation assessed as stabilization of […] structure at 10 uM after 32 hrs by CD spectroscopy assay
Procedure, shortened: (§6)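 Aβ1–42 (20 µM) incubated at 37 °C with or without 10 µM compound in 10 mM sodium phosphate pH 7.4. At 0, 6, 12 and 32 h, far-UV CD spectra recorded at 25 °C from 190 to 260 nm in a 1 mm quartz cell (bandwidth 0.5 nm, scan 10 nm/min).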

[15] = Inhibition of amyloid beta (1 to 42) aggregation assessed as decrease of beta-sheet structure formation at 10 uM after 32 hrs by CD spectroscopy assay; procedure, shortened: as §6
[16] = Metal chelating activity of the compound assessed as formation of copper complex at 20 uM by molar ratio method; assay type: functional
Procedure, shortened: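 Molar ratio method: compound solutions titrated with increasing CuSO4 or FeSO4; spectra obtained by subtracting CuSO4 and compound at matching concentrations, monitoring the band at 493 nm.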

[17] = Inhibition of zinc-induced amyloid beta (1 to 42) aggregation in HEPES buffer at pH 7.4 after 45 mins by thioflavin T fluorescence assay; procedure, shortened: as §3

Row | SMILES | IC50 [1] [µM] | Activity [2] | inhibition [3] [%] | Ratio [4] | further results
1 | CN1CCN(c2ccc(/C=C/c3cccc(/C=C/c4ccc(N5CCN(C)CC5)cc4)c3)cc2)CC1 | > 50 | Non-toxic | 42.1 | 1.2 | 
2 | CN1CCN(c2ccc(/C=C3\CC/C(=C\c4ccc(N5CCN(C)CC5)cc4)C3=O)cc2)CC1 | 12.6 | Non-toxic | 67.2 | 1.7 | Activity [5]: Active
3 | CN1CCN(c2ccc(/C=C3\CN(C)C/C(=C\c4ccc(N5CCN(C)CC5)cc4)C3=O)cc2)CC1 | 17.6 | Non-toxic | 65.1 | 4.7 | 
4 | O=C1/C(=C/c2ccc(N3CCCCC3)cc2)CNC/C1=C\c1ccc(N2CCCCC2)cc1 | 17.2 | Non-toxic | 64.5 | 2.4 | 
5 | CN1CCN(c2ccc(/C=C/c3cccc(/C=C/c4ccc(N5CCN(C)CC5)cc4)n3)cc2)CC1 | > 50 | Non-toxic | 24 | 1.1 | 
6 | CN1CCN(c2ccc(/C=C3\CCC/C(=C\c4ccc(N5CCN(C)CC5)cc4)C3=O)cc2)CC1 | 6 | Non-toxic | 73.1 | 2.6 | Activity [5]: Active
7 | Cc1c(C)c2c(c(C)c1O)CCC(C)(C(=O)O)O2 (configuration not stated) |  |  |  |  | Activity [6]: Active
8 | CC(=O)N[C@@H](CS)C(=O)O |  |  |  |  | Activity [6]: inactive
9 | Oc1c(I)cc(Cl)c2cccnc12 |  |  |  |  | inhibition [7]: Active; inhibition [8]: Active
10 | CN1CCN(c2ccc(/C=C/C(=O)/C=C/c3ccc(N4CCN(C)CC4)cc3)cc2)CC1 | 21.5 | Non-toxic | 68.6 | 3.2 | Activity [5]: Active
11 | COc1cc(/C=C/C(=O)CC(=O)/C=C/c2ccc(O)c(OC)c2)ccc1O [CURCUMIN] | 12.1 |  | 71.3 | 2.5 | Activity [6]: Active
12 | CN1CCN(c2ccc(/C=C/C(=O)c3cccc(C(=O)/C=C/c4ccc(N5CCN(C)CC5)cc4)c3)cc2)CC1 | 37.8 | Non-toxic | 52.8 | 1.3 | 
13 | CN1CCN(c2ccc(/C=C3\CNC/C(=C\c4ccc(N5CCN(C)CC5)cc4)C3=O)cc2)CC1 | 2.5 | Non-toxic | 90.2 | 5.8 | inhibition [7]: Active; Activity [9]: inactive; Activity [5]: Active; Activity [10]: Active; inhibition [8]: Active; inhibition [11]: Active; inhibition [12]: Active; Activity [13]: Active; inhibition [14]: Active; inhibition [15]: Active; Activity [16]: Active; inhibition [17]: Active
14 | CN1CCN(c2ccc(/C=C/C(=O)CC(=O)/C=C/c3ccc(N4CCN(C)CC4)cc3)cc2)CC1 | 9.2 | Non-toxic | 77.8 | 1.9 | 
15 | CN1CCN(c2ccc(/C=C/C(=O)c3ccc(C(=O)/C=C/c4ccc(N5CCN(C)CC5)cc4)cc3)cc2)CC1 | > 50 | Non-toxic | 35.8 | 1.1 | 
